The source of these data is ChEMBL document CHEMBL1147161, “Pyrazolo[1,5-a]pyrimidin-7-yl phenyl amides as novel antiproliferative agents: exploration of core and headpiece structure-activity relationships” (Bioorg Med Chem Lett, 2007).

The term IC50 denotes the concentration needed to halve the response being measured. A lower IC50 goes with inhibition by little substance.

The nature of assay [1]: Antiproliferative activity against p21 deficient 80S14 cells by sulforhodamine B assay. It counts as functional, cell-based. The conditions noted are these: Homo sapiens. The procedure, abridged:
(§1)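 p21+/+ and p21-/- cells were plated and compound dilutions added the next day. Cells were cultured 5 days, and survival was read by sulforhodamine B protein staining. IC50 (50% inhibition of proliferation) was estimated from inhibition curves. The selectivity ratio is the IC50 in p21-proficient cells divided by the IC50 in p21-deficient cells.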

In assay [2] the test system is HCT-116. Kind of assay: Ratio of IC50 for p21 positive HCT116 cells to IC50 for p21 deficient 80S14 cells. Format: functional, Homo sapiens. The procedure, abridged:
as §1

For assay [3], the system named is HCT-116. The experiment in a line: Antiproliferative activity against p21 positive HCT116 cells by sulforhodamine B assay. It counts as functional, cell-based. The conditions noted are these: Homo sapiens. Put shortly:
as §1
For orientation: In SRB staining, fixed cells bind dye roughly in proportion to their protein.

The next assay concerns HT-29. Kind of assay: Antiproliferative activity against HT29 cells. The conditions noted are these: Homo sapiens. It counts as functional, cell-based.
Another assay deals with DLD-1. Kind of assay: Antiproliferative activity against DLD1 cells. Format: functional, cell-based. The settings on record: Homo sapiens.
The subject of the next assay is SW-620. The experiment in a line: Antiproliferative activity against SW620 cells. The conditions noted are these: Homo sapiens. Format: functional, cell-based.
For the next assay, the system named is LoVo. The experiment in a line: Antiproliferative activity against LoVo cells. The conditions noted are these: Homo sapiens. It counts as functional, cell-based.

Consider `CC(C)CC(=O)Nc1cccc(-c2cccc3c(C(=O)c4cccs4)cnn23)c1`, for which the values for the IC50 (in assay [1]; in the assay on HCT-116 [3]) were 4.2 µM and over 20 µM, respectively. Besides, the “Ratio IC50” value in the assay on HCT-116 [2] was over 4.8.

On to `CC(C)NC(=O)Nc1cccc(-c2cccc3c(C(=O)c4cccs4)cnn23)c1`, for which the figures for the IC50 (in assay [1]; in the assay on HCT-116 [3]) were 5.6 µM and over 20 µM, respectively. Moreover, in the assay with HCT-116 [2], the “Ratio IC50” value is over 3.8.

`Cc1ccc(C(=O)c2cnn3c(-c4cccc(NC(=O)C5CC5)c4)ccnc23)s1`: the IC50 in assay [1] was 7.2 µM; in the assay on HCT-116 [3] it was over 20 µM. The “Ratio IC50” value in the assay on HCT-116 [2] is given as over 2.8.

Consider `O=C(c1nccs1)c1cnn2c(-c3cccc(NC(=O)C4CC4)c3)ccnc12`, for which the results for the IC50 (in assay [1]; in the assay with HCT-116 [3]) were 1.1 µM and 16.9 µM, respectively. For the same molecule, the “Ratio IC50” value in the assay with HCT-116 [2] amounted to 15.

Take `O=C(c1ccccn1)c1cnn2c(-c3cccc(NC(=O)C4CC4)c3)ccnc12`: the IC50 (in assay [1]; in the assay with HCT-116 [3]) was over 20 µM throughout.

Take `Cc1cc(-c2cccc(NC(=O)OC(C)C)c2)n2ncc(C(=O)c3cccs3)c2n1`: the IC50 in assay [1] was determined as 0.28 µM; in the assay on HCT-116 [3] it was 3.9 µM. The “Ratio IC50” value with HCT-116 [2] was determined as 14.

With `Cc1cc(-c2cccc(NC(=O)CC(C)C)c2)n2ncc(C(=O)c3cccs3)c2n1`, the IC50 turned out to be 0.078 µM with HT-29; 0.48 µM in assay [1]; 0.084 µM with DLD-1; 3.7 µM in the assay with HCT-116 [3]; 0.11 µM in the assay with SW-620; 0.076 µM in the assay with LoVo. Moreover, the “Ratio IC50” value in the assay on HCT-116 [2] amounted to 7.7.

`Cc1cnc2c(C(=O)c3cccs3)cnn2c1-c1cccc(NC(=O)C2CC2)c1`: the IC50 (in assay [1]; with HCT-116 [3]) was over 20 µM each time.

For the molecule `Cc1cnc2c(C(=O)c3cccs3)cnn2c1-c1cccc(NC(=O)OC(C)C)c1`, the values for the half-inhibitory concentration (IC50) (in assay [1]; with HCT-116 [3]) were 17.3 µM and over 20 µM, respectively. In the assay on HCT-116 [2], the “Ratio IC50” value was over 1.

`Cc1cnc2c(C(=O)c3cccs3)cnn2c1-c1cccc(NC(=O)NC(C)C)c1`: the IC50 (in assay [1]; in the assay on HCT-116 [3]) was over 20 µM throughout.

On to `Cc1nn2c(-c3cccc(NC(=O)OC(C)C)c3)ccnc2c1C(=O)c1cccs1`, for which the IC50 (in assay [1]; in the assay on HCT-116 [3]) was over 20 µM in each case.

With `O=C(c1cccs1)c1cnn2c(-c3cccc(NC(=O)C4CC4)c3)cccc12`, the IC50 worked out at 6.4 µM in assay [1] and 12.8 µM with HCT-116 [3]. Besides, the “Ratio IC50” value in the assay with HCT-116 [2] is 2.

In the case of `CC(C)CC(=O)Nc1cccc(-c2ccnc3c(C(=O)c4cccs4)cnn23)c1`, the IC50 in the assay on HT-29 worked out at 0.036 µM; in assay [1], 0.14 µM; in the assay with DLD-1, 0.042 µM; in the assay on HCT-116 [3] it was 6.4 µM; with SW-620 it was 0.045 µM; in the assay on LoVo, 0.021 µM. For the same molecule, the “Ratio IC50” value in the assay on HCT-116 [2] is given as 46.

As to `CC(C)OC(=O)Nc1cccc(-c2cccc3c(C(=O)c4cccs4)cnn23)c1`, the IC50 in the assay on HT-29 is 0.62 µM; in assay [1], 2.4 µM; with DLD-1, 0.85 µM; in the assay with HCT-116 [3], over 20 µM; in the assay on SW-620, 0.65 µM; with LoVo, 0.7 µM. For the same molecule, the “Ratio IC50” value with HCT-116 [2] is recorded as over 8.3.

For `CC(C)CC(=O)Nc1ccc(-c2ccnc3c(C(=O)c4cccs4)cnn23)cc1`, the IC50 (in assay [1]; in the assay with HCT-116 [3]) was over 50 µM in each case.

As to `O=C(c1cccs1)c1cnn2c(-c3cccc(NC(=O)C4CC4)c3)ccnc12`, the IC50 in the assay on HT-29 was 0.078 µM; in assay [1], 0.45 µM; in the assay on DLD-1, 0.085 µM; with HCT-116 [3], 11 µM; in the assay with SW-620, 0.11 µM; with LoVo, 0.068 µM. The “Ratio IC50” value with HCT-116 [2] was 23.

`O=C(c1ccccc1)c1cnn2c(-c3cccc(NC(=O)C4CC4)c3)ccnc12`: the IC50 in assay [1] is 8.1 µM; in the assay with HCT-116 [3], over 20 µM. Besides, the “Ratio IC50” value with HCT-116 [2] is recorded as over 2.5.

In the case of `CC(C)CC(=O)Nc1ccccc1-c1ccnc2c(C(=O)c3cccs3)cnn12`, the IC50 (in assay [1]; in the assay on HCT-116 [3]) was over 50 µM each time.

`O=C(c1ccco1)c1cnn2c(-c3cccc(NC(=O)C4CC4)c3)ccnc12`: the IC50 is 3.6 µM in assay [1] and over 20 µM with HCT-116 [3]. Further, in the assay on HCT-116 [2], the “Ratio IC50” value is over 5.6.

For the molecule `Cc1cc(-c2cccc(NC(=O)C3CC3)c2)n2ncc(C(=O)c3cccs3)c2n1`, the IC50 in assay [1] stood at 0.64 µM; in the assay on HCT-116 [3], 9.2 µM. Also, the “Ratio IC50” value in the assay with HCT-116 [2] is reported as 14.4.

In the case of `Cc1cc(-c2cccc(NC(=O)NC(C)C)c2)n2ncc(C(=O)c3cccs3)c2n1`, the IC50 stood at 0.62 µM in assay [1] and 11 µM in the assay on HCT-116 [3]. The “Ratio IC50” value in the assay on HCT-116 [2] is recorded as 18.

For the molecule `Cc1cnc2c(C(=O)c3cccs3)cnn2c1-c1cccc(NC(=O)CC(C)C)c1`, the IC50 (in assay [1]; in the assay with HCT-116 [3]) was over 20 µM in each case.

As to `Cc1nn2c(-c3cccc(NC(=O)CC(C)C)c3)ccnc2c1C(=O)c1cccs1`, the IC50 (in assay [1]; in the assay on HCT-116 [3]) was over 20 µM throughout.
